Results: ChEMBL document CHEMBL2413044, “Synthesis and biological evaluation of potential threonine synthase inhibitors: Rhizocticin A and Plumbemycin A” (Bioorg Med Chem, 2013)
Active and inactive are the calls of the source.

Assays:
Assay type in all cases: functional, organism-based
[1] = tested on: Nakaseomyces glabratus; assay: Antifungal activity against Candida glabrata at 3.5 to 1050 ug/L after 24 hrs by YNB medium disc diffusion method in absence of amino acids
Procedure, shortened: (§1)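 Disk diffusion on yeast-seeded agar plates (20 g/L agar added), either malt extract medium or YNB without amino acids. Sterile 6 mm paper disks held varying amounts of compound, matching the liquid-assay concentrations. The growth-inhibition zone diameter was measured after 24 h at 28 °C.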

[2] = tested on: Saccharomyces cerevisiae; assay: Antifungal activity against Saccharomyces cerevisiae at 3.5 to 1050 ug/L after 24 hrs by YNB medium disc diffusion method in absence of amino acids; procedure, shortened: as §1
[3] = tested on: Candida albicans; assay: Antifungal activity against Candida albicans at 3.5 to 1050 ug/L after 24 hrs by YNB medium disc diffusion method in absence of amino acids; procedure, shortened: as §1
[4] = tested on: Nakaseomyces glabratus; assay: Antifungal activity against Candida glabrata at 3.5 to 1050 ug/L after 24 hrs by malt extract medium disc diffusion method; procedure, shortened: as §1
[5] = tested on: Saccharomyces cerevisiae; assay: Antifungal activity against Saccharomyces cerevisiae at 3.5 to 1050 ug/L after 24 hrs by malt extract medium disc diffusion method; procedure, shortened: as §1
[6] = tested on: Candida albicans; assay: Antifungal activity against Candida albicans at 3.5 to 1050 ug/L after 24 hrs by malt extract medium disc diffusion method; procedure, shortened: as §1
[7] = tested on: Nakaseomyces glabratus; assay: Antifungal activity against Candida glabrata at 3.5 to 1050 ug/L after 24 hrs by microdilution method
Procedure, shortened: (§2)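 Yeast microdilution in 24-well plates. Wells were seeded at OD600 0.1 and grown aerobically with the compound (range as in the assay line) for 24 h at 28 °C with agitation. Growth was read as OD600. Runs were in triplicate in YPD, malt extract (20 g/L), RPMI 1640, and YNB without amino acids.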

[8] = tested on: Saccharomyces cerevisiae; assay: Antifungal activity against Saccharomyces cerevisiae at 3.5 to 1050 ug/L after 24 hrs by microdilution method; procedure, shortened: as §2
[9] = tested on: Candida albicans; assay: Antifungal activity against Candida albicans at 3.5 to 1050 ug/L after 24 hrs by microdilution method; procedure, shortened: as §2
[10] = tested on: Pseudomonas aeruginosa; assay: Antibacterial activity against Pseudomonas aeruginosa 2 to 10 ug/L after 24 hrs by Stephenson-Wetham medium disc diffusion method in absence of amino acids
Procedure, shortened: (§3)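 Agar diffusion. Sterile 6 mm paper disks carrying different amounts of compound were placed on Stephenson–Wetham agar (20 g/L agar) pre-seeded with the indicator bacterium. Amounts matched those of the liquid test. After 24 h at 37 °C, the diameter of the growth-inhibition zone was measured.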

[11] = tested on: Escherichia coli; assay: Antibacterial activity against Escherichia coli 2 to 10 ug/L after 24 hrs by Stephenson-Wetham medium disc diffusion method in absence of amino acids; procedure, shortened: as §3
[12] = tested on: Listeria innocua; assay: Antibacterial activity against Listeria innocua 2 to 10 ug/L after 24 hrs by Stephenson-Wetham medium disc diffusion method in absence of amino acids; procedure, shortened: as §3
[13] = tested on: Bacillus subtilis; assay: Antibacterial activity against Bacillus subtilis 2 to 10 ug/L after 24 hrs by Stephenson-Wetham medium disc diffusion method in absence of amino acids; procedure, shortened: as §3
[14] = tested on: Pseudomonas aeruginosa; assay: Antibacterial activity against Pseudomonas aeruginosa 2 to 10 ug/L after 24 hrs by Stephenson-Wetham medium disc diffusion method; procedure, shortened: as §3
[15] = tested on: Escherichia coli; assay: Antibacterial activity against Escherichia coli 2 to 10 ug/L after 24 hrs by Stephenson-Wetham medium disc diffusion method; procedure, shortened: as §3
[16] = tested on: Listeria innocua; assay: Antibacterial activity against Listeria innocua 2 to 10 ug/L after 24 hrs by Stephenson-Wetham medium disc diffusion method; procedure, shortened: as §3
[17] = tested on: Bacillus subtilis; assay: Antibacterial activity against Bacillus subtilis 2 to 10 ug/L after 24 hrs by Stephenson-Wetham medium disc diffusion method; procedure, shortened: as §3
[18] = tested on: Pseudomonas aeruginosa; assay: Antibacterial activity against Pseudomonas aeruginosa 2 to 10 ug/L after 24 hrs by microdilution method
[19] = tested on: Escherichia coli; assay: Antibacterial activity against Escherichia coli 2 to 10 ug/L after 24 hrs by microdilution method
[20] = tested on: Listeria innocua; assay: Antibacterial activity against Listeria innocua 2 to 10 ug/L after 24 hrs by microdilution method
[21] = tested on: Bacillus subtilis; assay: Antibacterial activity against Bacillus subtilis 2 to 10 ug/L after 24 hrs by microdilution method

Measured: Activity

N=C(N)NCCC[C@H](N)C(=O)N[C@@H](/C=C\CP(=O)(O)O)C(=O)O
inactive: [1] | [2] | [3] | [4] | [5] | [6] | [7] | [8] | [9]

C[C@H](N)C(=O)N[C@@H](CC(=O)O)C(=O)N[C@@H](/C=C\CP(=O)(O)O)C(=O)O
not listed: [1] | [2] | [3] | [4] | [5] | [6] | [7] | [8] | [9]
inactive: all other assays above
